For one series, the system named is Haemophilus influenzae. Kind of series: Antibacterial activity against Haemophilus influenzae ATCC 49247. In kind it is functional. In a few lines:
(§1)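 MICs were determined by broth microdilution following NCCLS guidelines. The test panel includes erythromycin-susceptible strains and erythromycin-resistant strains with constitutive or inducible MLSB phenotypes or with efflux resistance.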

Series [1] relates to Staphylococcus aureus. Kind of series: Antibacterial activity against Staphylococcus aureus PSCB-0538. In kind it is functional. In a few lines:
as §1

In series [2] the test system is Streptococcus pyogenes. The series can be described thus: Antibacterial activity against Streptococcus pyogenes PSCB-0545. In kind it is functional. Put shortly:
as §1

Series [3] relates to Staphylococcus aureus. Kind of series: Antibacterial activity against Staphylococcus aureus PSCB-0330. In kind it is functional. In a few lines: as §1
The next series has as its system Enterococcus faecalis. Kind of series: Antibacterial activity against Enterococcus faecalis ATCC 29212. In kind it is functional. Put shortly: as §1
The subject of series [4] is Staphylococcus aureus. Kind of series: Antibacterial activity against Staphylococcus aureus ATCC 13709. In kind it is functional. In a few lines: as §1
Series [5] concerns Streptococcus pyogenes. The series can be described thus: Antibacterial activity against Streptococcus pyogenes PSCB-0543. In kind it is functional. Put shortly:
as §1

The test system of another series is Escherichia coli. Kind of series: Antibacterial activity against Escherichia coli ATCC […]. In kind it is functional. Put shortly:
as §1

The subject of the next series is Streptococcus pneumoniae. Kind of series: Antibacterial activity against Streptococcus pneumoniae PSCB-0541. In kind it is functional. In a few lines:
as §1

Series [6] relates to Staphylococcus aureus. Kind of series: Antibacterial activity against Staphylococcus aureus PSCB-0331. In kind it is functional. In a few lines: as §1
Series [7] can be described thus: Cmax in lungs of mice at the oral dose of 50 mg/kg. In kind it is ADME, organism-based, Lung. Particulars: mouse. Details: dose 50 mg/kg, route oral.
Series [8] relates to Mus musculus. The series can be described thus: T2 in kidney of mice at the oral dose of 50 mg/kg. In kind it is ADME, organism-based. Also on record: dose 50 mg/kg, route oral. The following applies: in vivo.
A short description of series [9]: Tmax in lungs of mice at the oral dose of 50 mg/kg. In kind it is ADME, organism-based, Lung. Details: dose 50 mg/kg, route oral. Particulars: mouse.
The subject of series [10] is Mus musculus. Kind of series: C2 in kidney of mice at the oral dose of 50 mg/kg. In kind it is ADME, organism-based. Details: dose 50 mg/kg, route oral. Particulars: in vivo.
Series [11] has as its system Mus musculus. The series can be described thus: C2 in spleen of mice at the oral dose of 50 mg/kg. In kind it is ADME, organism-based. Details: dose 50 mg/kg, route oral. The following applies: in vivo.
Series [12] has as its system Mus musculus. Kind of series: T2 in lungs of mice at the oral dose of 50 mg/kg. The following applies: in vivo. Details: dose 50 mg/kg, route oral. In kind it is ADME, organism-based, Lung.
Series [13] concerns Mus musculus. The series can be described thus: C2 in liver of mice at the oral dose of 50 mg/kg. In kind it is ADME, organism-based. Details: dose 50 mg/kg, route oral. Particulars: in vivo.
Series [14] in a line: Tmax in brain of mice at the oral dose of 50 mg/kg. In kind it is ADME, organism-based. Also on record: dose 50 mg/kg, route oral. The following applies: mouse.
Series [15] can be described thus: Cmax in spleen of mice at the oral dose of 50 mg/kg. In kind it is ADME, organism-based. Details: dose 50 mg/kg, route oral. Particulars: mouse.
Series [16] deals with Mus musculus. Kind of series: C2 in lungs of mice at the oral dose of 50 mg/kg. In kind it is ADME, organism-based, Lung. Details: dose 50 mg/kg, route oral. The following applies: in vivo.
For series [17], the system named is Mus musculus. Kind of series: T2 in spleen of mice at the oral dose of 50 mg/kg. In kind it is ADME, organism-based. Details: dose 50 mg/kg, route oral. The following applies: in vivo.
The test system of series [18] is Mus musculus. The series can be described thus: T2 in liver of mice at the oral dose of 50 mg/kg. In kind it is ADME, organism-based. Also on record: dose 50 mg/kg, route oral. The following applies: in vivo.
Series [19] can be described thus: Cmax in kidney of mice at the oral dose of 50 mg/kg. In kind it is ADME, organism-based. Particulars: mouse. Also on record: dose 50 mg/kg, route oral.
Series [20] can be described thus: Tmax in liver of mice at the oral dose of 50 mg/kg. In kind it is ADME, organism-based. Also on record: dose 50 mg/kg, route oral. Particulars: mouse.
The nature of series [21]: Tmax in spleen of mice at the oral dose of 50 mg/kg. In kind it is ADME, organism-based. Details: dose 50 mg/kg, route oral. The following applies: mouse.
The nature of series [22]: Cmax in liver of mice at the oral dose of 50 mg/kg. Particulars: mouse. Details: dose 50 mg/kg, route oral. In kind it is ADME, organism-based.
The nature of series [23]: Tmax in kidney of mice at the oral dose of 50 mg/kg. Details: dose 50 mg/kg, route oral. In kind it is ADME, organism-based. Particulars: mouse.

Converted amounts (≈) assume the structure as drawn.

On to `CC[C@H]1OC(=O)C[C@@H](O)[C@H](C)[C@@H](OC2OC(C)C(O)C(N(C)C)C2O)[C@@H](C/C=C/C(=O)O)C[C@@H](C)C(=O)/C=C/C(C)=C/[C@@H]1COC1OC(C)C(O)C(OC)C1OC` (some centres not stated), for which the MIC was 128 µg/mL (≈ 157 µM) with Haemophilus influenzae; greater than 128 µg/mL against Staphylococcus aureus [1]; 128 µg/mL (≈ 157 µM) in the series with Streptococcus pyogenes [2]; greater than 128 µg/mL against Staphylococcus aureus [3]; greater than 128 µg/mL against Enterococcus faecalis; greater than 128 µg/mL with Staphylococcus aureus [4]. Further, the MIC against Streptococcus pyogenes [5], in the series with Escherichia coli, against Streptococcus pneumoniae and against Staphylococcus aureus [6] was greater than 128 µg/mL throughout.
Regarding `CC[C@H]1OC(=O)CC(=O)[C@H](C)[C@@H](O[C@@H]2O[C@@H](C)[C@@H](O)[C@@H](N(C)C)[C@H]2O)[C@H]2C[C@@H](O)[C@](C)(C2)C(=O)/C=C/C(C)=C/[C@@H]1CO[C@@H]1O[C@@H](C)[C@@H](O)[C@@H](OC)[C@@H]1OC`, the MIC against Haemophilus influenzae is 128 µg/mL (≈ 166 µM); in the series with Staphylococcus aureus [1] it was 4 µg/mL (≈ 5.2 µM); with Streptococcus pyogenes [2], 16 µg/mL (≈ 20.8 µM); with Staphylococcus aureus [3], greater than 128 µg/mL; in the series on Enterococcus faecalis, 4 µg/mL (≈ 5.2 µM); with Staphylococcus aureus [4] it was 8 µg/mL (≈ 10.4 µM). Also, the MIC against Streptococcus pyogenes [5] was 64 µg/mL (≈ 83.1 µM); in the series with Escherichia coli it was greater than 128 µg/mL; against Streptococcus pneumoniae, 8 µg/mL (≈ 10.4 µM); in the series with Staphylococcus aureus [6] it was 32 µg/mL (≈ 41.6 µM).
On to `CC[C@H]1O/C(O)=C/C(=O)[C@H](C)[C@@H](OC2OC(C)C(O)C(N(C)C)C2O)[C@@H](CC=O)C[C@@H](C)C(=O)CCC(C)C[C@@H]1COC1OC(C)C(O)C(OC)C1OC` (some centres not stated), for which the MIC is greater than 128 µg/mL against Haemophilus influenzae; 16 µg/mL (≈ 20.7 µM) against Staphylococcus aureus [1]; 1 µg/mL (≈ 1.29 µM) in the series on Streptococcus pyogenes [2]; greater than 128 µg/mL against Staphylococcus aureus [3]; greater than 128 µg/mL against Enterococcus faecalis; 8 µg/mL (≈ 10.3 µM) in the series on Staphylococcus aureus [4]. In addition, the MIC in the series with Streptococcus pyogenes [5] is 8 µg/mL (≈ 10.3 µM); in the series on Escherichia coli, greater than 128 µg/mL; in the series with Streptococcus pneumoniae, 64 µg/mL (≈ 82.7 µM); in the series on Staphylococcus aureus [6] it was 8 µg/mL (≈ 10.3 µM).
For `CCOC(=O)/C=C/C[C@H]1C[C@@H](C)C(=O)/C=C/C(C)=C/[C@H](COC2OC(C)C(O)C(OC)C2OC)[C@@H](CC)OC(=O)C[C@@H](NN(C(=O)OCC)C(=O)OCC)[C@H](C)[C@H]1OC1OC(C)C(O)C(N(C)C)C1O` (some centres not stated), the MIC in the series on Haemophilus influenzae worked out at 128 µg/mL (≈ 128 µM); in the series with Staphylococcus aureus [1], 64 µg/mL (≈ 64 µM); against Streptococcus pyogenes [2] it was 16 µg/mL (≈ 16 µM); in the series on Staphylococcus aureus [3], 128 µg/mL (≈ 128 µM); with Enterococcus faecalis, 64 µg/mL (≈ 64 µM); against Staphylococcus aureus [4], 4 µg/mL (≈ 4 µM). For the same compound, the MIC against Streptococcus pyogenes [5] worked out at 32 µg/mL (≈ 32 µM); in the series with Escherichia coli, 128 µg/mL (≈ 128 µM); in the series on Streptococcus pneumoniae it was 32 µg/mL (≈ 32 µM); against Staphylococcus aureus [6], 32 µg/mL (≈ 32 µM).
Turning to `CC[C@H]1OC(=O)C[C@@H](O)[C@H](C)[C@@H](O[C@@H]2O[C@H](C)[C@@H](O[C@H]3C[C@@](C)(O)[C@@H](O)[C@H](C)O3)[C@H](N(C)C)[C@H]2O)[C@@H](CC=O)C[C@@H](C)C(=O)/C=C/C(C)=C/[C@@H]1CO[C@@H]1O[C@H](C)[C@@H](O)[C@@H](OC)[C@H]1OC` [TYLOSIN], the MIC is 8 µg/mL (≈ 8.73 µM) in the series with Haemophilus influenzae; 0.5 µg/mL (≈ 0.546 µM) against Staphylococcus aureus [1]; 0.5 µg/mL (≈ 0.546 µM) with Streptococcus pyogenes [2]; greater than 128 µg/mL in the series with Staphylococcus aureus [3]; 1 µg/mL (≈ 1.09 µM) against Enterococcus faecalis; 1 µg/mL (≈ 1.09 µM) against Staphylococcus aureus [4]. The MIC was 1 µg/mL (≈ 1.09 µM) with Streptococcus pyogenes [5], 64 µg/mL (≈ 69.9 µM) against Escherichia coli, 0.5 µg/mL (≈ 0.546 µM) in the series with Streptococcus pneumoniae and 1 µg/mL (≈ 1.09 µM) against Staphylococcus aureus [6].
Consider `CC[C@H]1OC(=O)C[C@@H](O)[C@H](C)[C@@H](OC2OC(C)C(O)C(N(C)C)C2O)[C@@H](C/C=C/C(C)=O)C[C@@H](C)C(=O)/C=C/C(C)=C/[C@@H]1COC1OC(C)C(O)C(OC)C1OC` (some centres not stated), for which the maximum concentration (Cmax) came to 10400 ng/g in [7], 7970 ng/g in series [15], 14300 ng/g in series [19] and 33300 ng/g in series [22]. In addition, the T2 with Mus musculus [8] was determined as 4 h; with Mus musculus [12], 0.5 h; with Mus musculus [17], 2 h; in the series with Mus musculus [18], 4 h. The MIC against Haemophilus influenzae came to 4 µg/mL (≈ 4.93 µM); against Staphylococcus aureus [1] it was 0.25 µg/mL (≈ 0.308 µM); in the series on Streptococcus pyogenes [2] it was 0.5 µg/mL (≈ 0.616 µM); in the series on Staphylococcus aureus [3], 128 µg/mL (≈ 158 µM); against Enterococcus faecalis, 1 µg/mL (≈ 1.23 µM); with Staphylococcus aureus [4], 0.25 µg/mL (≈ 0.308 µM). The MIC against Streptococcus pyogenes [5] turned out to be 0.5 µg/mL (≈ 0.616 µM); against Escherichia coli, 128 µg/mL (≈ 158 µM); against Streptococcus pneumoniae, 2 µg/mL (≈ 2.46 µM); in the series with Staphylococcus aureus [6], 0.5 µg/mL (≈ 0.616 µM). Besides, the Tmax was determined as 2 h in [9]; 0 h in series [14]; 2 h in series [20]; 0.5 h in series [21]; 2 h in series [23]. Besides, the C2 was determined as 4.58 µg/g with Mus musculus [10], 7 µg/g with Mus musculus [11], 24.43 µg/g with Mus musculus [13] and 10.24 µg/g in the series with Mus musculus [16].

In general, Cmax refers to the maximum level reached in the sampled fluid or tissue. Broadly, the Tmax is the time at which the peak concentration occurs.
